Measurements as given in ChEMBL document CHEMBL1649120, “Differential effects of inhibiting chitin and 1,3-{beta}-D-glucan synthesis in ras and calcineurin mutants of Aspergillus fumigatus” (2009).
Activity calls are given as the source filed them. The rule behind the calls is not given here. *1 amine or outer side, *2 acyl side, *3 side chain or, on linkers, in order; H or OH if unused. Where a SMILES comes first, the peptide text is derived from it. Bridges are numbered along the chain shown (N, C = ends). [ ]: non-standard residue; d: D form. The star is where a group is joined. pTerphenylCO(4''-OnC5H11) = CCCCCOc1ccc(-c2ccc(-c3ccc(C(=O)*)cc3)cc2)cc1; Orn(4R-OH,5R-OH) = O=C([C@H](C[C@@H](O)[C@@H](O)N[*:3])N[*:1])[*:2]; hTyr(3S-OH,4S-OH) = N[C@H](C(=O)O)[C@H](O)[C@@H](O)c1ccc(O)cc1; Pro(3S-OH,4S-Me) = C[C@H]1CN[C@H](C(=O)O)[C@H]1O; Hyp = O=C(O)[C@@H]1C[C@@H](O)CN1

Experiments:
Aspergillus fumigatus [1] = assay: Antifungal activity against Aspergillus fumigatus Af293 expressing cnaA gene assessed as abnormal hyphal growth by CLSI method; assay type: functional; conditions: read-out: MEC
In short: (§1)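 MEC by CLSI broth microdilution in RPMI 1640. Conidia were incubated with or without drug for 48 h at 37°C, in triplicate.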

Aspergillus fumigatus [2] = assay: Antifungal activity against rasA deficient Aspergillus fumigatus H237 assessed as abnormal hyphal growth by CLSI method; assay type: functional; conditions: read-out: MEC; in short: as §1
Aspergillus fumigatus [3] = assay: Antifungal activity against cnaA deficient Aspergillus fumigatus Af293 assessed as abnormal hyphal growth by CLSI method; assay type: functional; conditions: read-out: MEC; in short: as §1
Aspergillus fumigatus [4] = assay: Antifungal activity against Aspergillus fumigatus H237 assessed as abnormal hyphal growth by CLSI method; assay type: functional; conditions: read-out: MEC; in short: as §1
Aspergillus fumigatus [5] = assay: Antifungal activity against Aspergillus fumigatus H237 expressing rasA gene assessed as abnormal hyphal growth by CLSI method; assay type: functional; conditions: read-out: MEC; in short: as §1
Aspergillus fumigatus [6] = assay: Antifungal activity against Aspergillus fumigatus H237 expressing dominant-active rasA gene assessed as abnormal hyphal growth by CLSI method; assay type: functional; conditions: read-out: MEC; in short: as §1
Aspergillus fumigatus [7] = assay: Antifungal activity against Aspergillus fumigatus Af293 expressing crzA gene assessed as abnormal hyphal growth by CLSI method; assay type: functional; conditions: read-out: MEC; in short: as §1
Aspergillus fumigatus [8] = assay: Antifungal activity against crzA deficient Aspergillus fumigatus Af293 assessed as abnormal hyphal growth by CLSI method; assay type: functional; conditions: read-out: MEC; in short: as §1
Aspergillus fumigatus [9] = assay: Antifungal activity against Aspergillus fumigatus Af293 assessed as abnormal hyphal growth by CLSI method; assay type: functional; conditions: read-out: MEC; in short: as §1
Aspergillus fumigatus [10] = assay: Antifungal activity against cnaA deficient Aspergillus fumigatus Af293 assessed as inhibition of hyphal growth at germling stage at 1 ug/ml by CLSI method; assay type: functional, organism-based
In short: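 Conidia were grown as for CLSI susceptibility testing in RPMI 1640 with or without echinocandin (1 μg/ml) for 48 h at 37°C. Hyphal morphology was then examined by bright-field microscopy.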

Aspergillus fumigatus [11] = assay: Antifungal activity against Aspergillus fumigatus H237 expressing dominant-active rasA assessed as decrease in 1, 3-beta-D-glucan cell wall content at 1 ug/ml after 48 hrs by aniline blue assay; assay type: functional, organism-based
In short: (§2)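 10⁶ conidia/ml were grown in RPMI 1640 with or without drug for 48 h at 37°C, 250 rpm. Hyphae were washed in 0.1 M NaOH and lyophilized. 5 mg was taken into 1 M NaOH, sonicated and heated at 52°C for 30 min. Aniline blue mix (pH 9.5) was added for 30 min at 52°C. Fluorescence was read at ex 405/em 460 nm against a curdlan standard curve. Results are % change in RFU/mg versus untreated wild type, from five independent experiments.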

Aspergillus fumigatus [12] = assay: Antifungal activity against Aspergillus fumigatus Af293 assessed as decrease in 1, 3-beta-D-glucan cell wall content at 1 ug/ml after 48 hrs by aniline blue assay; assay type: functional, organism-based; in short: as §2
Aspergillus fumigatus [13] = assay: Antifungal activity against crzA deficient Aspergillus fumigatus Af293 assessed as increase in calcofluor white staining og conidia at 1 ug/ml after 16 hrss by fluorescence microscopy; assay type: functional, organism-based
In short: (§3)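 10³ conidia/ml were grown on coverslips in RPMI 1640 with or without 1 μg/ml drug for 16 h at 37°C. Coverslips were stained with calcofluor white for 5 min at room temperature, rinsed and mounted. Fluorescence microscopy used a UV exposure fixed at 25 ms, set on the untreated wild type.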

Aspergillus fumigatus [14] = assay: Antifungal activity against cnaA deficient Aspergillus fumigatus Af293 assessed as increase in chitin cell wall content at 1 ug/ml; assay type: functional, organism-based
In short: (§4)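 Cultures were grown at 10⁶ conidia/ml in RPMI 1640 with 1 μg/ml drug (single agent or combination) for 48 h at 37°C, 250 rpm. 5 mg of lyophilized mycelium was digested in saturated KOH at 130°C for 1 h, then ethanol-precipitated. Glucosamine was measured by nitrous acid deamination and MBTH/FeCl₃ colour, A650, against a 10 μg/ml glucosamine standard. Output is glucosamine equivalents (μg/ml), from biological triplicate.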

Aspergillus fumigatus [15] = assay: Antifungal activity against crzA deficient Aspergillus fumigatus Af293 assessed as increase in chitin cell wall content at 1 ug/ml; assay type: functional, organism-based; in short: as §4
Aspergillus fumigatus [16] = assay: Antifungal activity against Aspergillus fumigatus Af293 assessed as increase in calcofluor white staining og conidia at 1 ug/ml after 16 hrs by fluorescence microscopy; assay type: functional, organism-based; in short: as §3
Aspergillus fumigatus [17] = assay: Antifungal activity against cnaA deficient Aspergillus fumigatus Af293 assessed as decrease in 1, 3-beta-D-glucan cell wall content at 1 ug/ml by aniline blue assay; assay type: functional, organism-based; in short: as §2
Aspergillus fumigatus [18] = assay: Antifungal activity against Aspergillus fumigatus Af293 assessed as increase in chitin cell wall content at 1 ug/ml after 48 hrs; assay type: functional, organism-based; in short: as §4
Aspergillus fumigatus [19] = assay: Antifungal activity against Aspergillus fumigatus H237 expressing dominant-active rasA assessed as increase in chitin cell wall content at 1 ug/ml; assay type: functional, organism-based; in short: as §4
Aspergillus fumigatus [20] = assay: Antifungal activity against Aspergillus fumigatus H237 assessed as decrease in 1, 3-beta-D-glucan cell wall content at 1 ug/ml after 48 hrs by aniline blue assay; assay type: functional, organism-based; in short: as §2
Aspergillus fumigatus [21] = assay: Antifungal activity against rasA deficient Aspergillus fumigatus H237 assessed as increase in chitin cell wall content at 1 ug/ml; assay type: functional, organism-based; in short: as §4
Aspergillus fumigatus [22] = assay: Antifungal activity against cnaA deficient Aspergillus fumigatus Af293 assessed as increase in calcofluor white staining og conidia at 1 ug/ml after 16 hrss by fluorescence microscopy; assay type: functional, organism-based; in short: as §3
Candida albicans = assay: Antifungal activity against Candida albicans SC5314 assessed as increase in chitin cell wall content at 0.125 ug/ml; assay type: functional
Aspergillus fumigatus [23] = assay: Antifungal activity against rasA deficient Aspergillus fumigatus H237 assessed as decrease in 1, 3-beta-D-glucan cell wall content at 1 ug/ml by aniline blue assay; assay type: functional, organism-based; in short: as §2
Aspergillus fumigatus [24] = assay: Antifungal activity against crzA deficient Aspergillus fumigatus Af293 assessed as decrease in 1, 3-beta-D-glucan cell wall content at 1 ug/ml by aniline blue assay; assay type: functional, organism-based; in short: as §2
Aspergillus fumigatus [25] = assay: Antifungal activity against Aspergillus fumigatus H237 assessed as increase in chitin cell wall content at 1 ug/ml after 48 hrs; assay type: functional, organism-based; in short: as §4

SMILES | minimal effective concentration (Aspergillus fumigatus [1]) [µg/mL] | minimal effective concentration (Aspergillus fumigatus [2]) [µg/mL] | minimal effective concentration (Aspergillus fumigatus [3]) [µg/mL] | minimal effective concentration (Aspergillus fumigatus [4]) [µg/mL] | minimal effective concentration (Aspergillus fumigatus [5]) [µg/mL] | minimal effective concentration (Aspergillus fumigatus [6]) [µg/mL] | minimal effective concentration (Aspergillus fumigatus [7]) [µg/mL] | minimal effective concentration (Aspergillus fumigatus [8]) [µg/mL] | minimal effective concentration (Aspergillus fumigatus [9]) [µg/mL] | Activity (Aspergillus fumigatus [10]) | also measured
CCCCCOc1ccc(-c2ccc(-c3ccc(C(=O)N[C@H]4C[C@@H](O)[C@@H](O)NC(=O)[C@@H]5[C@@H](O)[C@@H](C)CN5C(=O)[C@H]([C@@H](C)O)NC(=O)[C@H]([C@H](O)[C@@H](O)c5ccc(O)cc5)NC(=O)[C@@H]5C[C@@H](O)CN5C(=O)[C@H]([C@@H](C)O)NC4=O)cc3)cc2)cc1 [ANIDULAFUNGIN] ({pTerphenylCO(4''-OnC5H11)}-[Orn(4R-OH,5R-OH)]T[Hyp][hTyr(3S-OH,4S-OH)]T[Pro(3S-OH,4S-Me)]; lactam 1-C) | 0.0625 | 2 | 0.0039 | 0.0625 | 0.125 | 0.0156 | 0.125 | 0.0156 | 0.0625 | Active | –
CC[C@H](C)C[C@H](C)CCCCCCCCC(=O)N[C@H]1C[C@@H](O)[C@@H](NCCN)NC(=O)[C@@H]2[C@@H](O)CCN2C(=O)[C@H]([C@H](O)CCN)NC(=O)[C@H]([C@H](O)[C@@H](O)c2ccc(O)cc2)NC(=O)[C@@H]2C[C@@H](O)CN2C(=O)[C@H]([C@@H](C)O)NC1=O [CASPOFUNGIN] | 1 | 8 | 0.25 | 1 | 1 | 0.25 | 1 | 0.5 | 1 | Active | Activity (Aspergillus fumigatus [11]): Active; Activity (Aspergillus fumigatus [12]): Active; Activity (Aspergillus fumigatus [13]): Active; Activity (Aspergillus fumigatus [14]): inactive; Activity (Aspergillus fumigatus [15]): inactive; Activity (Aspergillus fumigatus [16]): inactive; Activity (Aspergillus fumigatus [17]): Active; Activity (Aspergillus fumigatus [18]): Active; Activity (Aspergillus fumigatus [19]): Active; Activity (Aspergillus fumigatus [20]): Active; Activity (Aspergillus fumigatus [21]): Active; Activity (Aspergillus fumigatus [22]): inactive; fold change (FC) (Candida albicans): 2; Activity (Aspergillus fumigatus [23]): Active; Activity (Aspergillus fumigatus [24]): Active; Activity (Aspergillus fumigatus [25]): Active
